Data published in ChEMBL document CHEMBL4428051, “Preclinical Activity of New [1,2]Oxazolo[5,4-e]isoindole Derivatives in Diffuse Malignant Peritoneal Mesothelioma” (J Med Chem, 2016).
The source made the active and inactive calls. No cut-off for these calls is given here.

Columns and labels:
[1] = system: Panel NCI-60 (60 carcinoma cell lines); assay: Growth inhibition of human NCI60 cells at 10^-4 to 10^-8 M after 48 hrs by sulforhodamine B assay; format: functional, cell-based
Homo sapiens [2] = organism: Homo sapiens; assay: Cell cycle arrest in human MP4 cells assessed as decrease in cell levels at G1 phase at IC50 to IC80 after 48 to 72 hrs by propidium iodide staining-based flow cytometric method; format: functional
Method in brief: (§1)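 Cells exposed to drug or 1% (v/v) DMSO control for 48 and 72 h. Adherent and floating cells fixed in 70% EtOH, then stained 30 min at 4 °C with propidium iodide 50 μg/mL, RNase and 0.05% Nonidet-P40 in PBS. Flow cytometry read ≥30000 events; G1, S and G2/M percentages fitted with the Modfit model; mean of three independent experiments.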

[3] = Growth inhibition of human MP4 cells after 72 hrs by MTS assay; format: functional
Method in brief: (§2)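 DMPM lines were kept in DMEM F12 with 10% heat-inactivated FBS at 37 °C, 5% CO₂. 4500 cells/well were plated 24 h, then exposed 72 h to 0.1−100 μM; vehicle was 0.01% DMSO. MTS read at OD 490 nm and expressed as % of DMSO-treated cells. Eight replicates per condition, ≥3 independent repeats. IC50 and IC80 were taken graphically from dose–response curves.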

[4] = Growth inhibition of human STO cells after 72 hrs by MTS assay; format: functional; method in brief: as §2
[5] = Cell cycle arrest in human MP8 cells assessed as mitotic cells at IC50 after 72 hrs by MPM2 staining-based fluorescence microscopic analysis relative to control; format: functional
[6] = Growth inhibition of human MP8 cells after 72 hrs by MTS assay; format: functional; settings: MP8, 72 h; method in brief: as §2
Homo sapiens [7] = organism: Homo sapiens; assay: Cell cycle arrest in human STO cells assessed as decrease in cell levels at G1 phase at IC50 to IC80 after 48 to 72 hrs by propidium iodide staining-based flow cytometric method; format: functional; method in brief: as §1
[8] = Toxicity in athymic nude mouse xenografted with human STO cells assessed as body weight loss at 5 mg/kg, ip administrated every 7 days for 4 weeks starting from day 10 post tumor implantation; format: organism-based; settings: in vivo
Method in brief: (§3)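 Female nude mice, 6−8 weeks old, with 10⁷ exponentially growing STO cells injected subcutaneously into the right flank. Eight mice per group, randomly assigned to vehicle control or treatment. Compound was given ip in 10% DMSO / 90% saline. Tumor diameters were measured weekly by caliper.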

Homo sapiens [9] = organism: Homo sapiens; assay: Cell cycle arrest in human STO cells assessed as decrease in cell levels at S phase at IC50 to IC80 after 48 to 72 hrs by propidium iodide staining-based flow cytometric method; format: functional; method in brief: as §1
[10] = Toxicity in athymic nude mouse xenografted with human STO cells assessed as drug tolerance at 5 mg/kg, ip administrated every 7 days for 4 weeks starting from day 10 post tumor implantation; format: organism-based; settings: in vivo; method in brief: as §3
Tubulin (Sus scrofa) [11] = target: T1, Tubulin (Sus scrofa) (UniProt P02554+P02550); assay: Inhibition of GTP-induced porcine tubulin polymerization at 10 uM measured every minute up to 60 mins relative to control; format: protein assay
Method in brief: (§4)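 Test agent or taxol/vinorelbine was added at 10 μmol/L. Polymerization was started at 37 °C and followed by absorbance at 340 nm every minute up to 60 min.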

Homo sapiens [12] = organism: Homo sapiens; assay: Induction of apoptosis in human MP4 cells assessed as increase in caspase-3 catalytic activity by measuring DEVD-pNA hydrolysis at IC50 to IC80 by spectrofluorometric method; format: functional, cell-based; settings: TDE = time-dependent effect
Homo sapiens [13] = organism: Homo sapiens; assay: Induction of apoptosis in human STO cells assessed as increase in caspase-3 catalytic activity by measuring DEVD-pNA hydrolysis at IC50 to IC80 by spectrofluorometric method; format: functional, cell-based; settings: TDE = time-dependent effect
Tubulin (Homo sapiens) [14] = target: T2, Tubulin (Homo sapiens) (UniProt P68371+Q9H4B7+P0DPH7+P68366+Q13509+Q71U36+P04350+Q3ZCM7+P07437+P68363+Q9BQE3+Q6PEY2+Q13885+Q9BVA1+Q9BUF5); assay: Inhibition of tubulin polymerization in human MP4 cells at IC50 after 24 hrs by Western blot analysis relative to soluble fraction of tubulin; format: cell-based
[15] = Antitumor activity against human STO cells xenografted in athymic nude mouse assessed as tumor growth inhibition at 5 mg/kg, ip administrated every 7 days for 4 weeks starting from day 10 post tumor implantation relative to control; format: functional; settings: read-out: TGI
Method in brief: (§5)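 Female nude mice, 6−8 weeks old, given 10⁷ exponentially growing STO cells s.c. in the right flank; 8 mice/group. Drug in 10% DMSO/90% saline, 5 mg/kg ip q7dx4 from day 10 after inoculum; controls got vehicle. Tumour diameters caliper-measured weekly, TV = d²×D/2, TVI% = 100 − (mean TV treated/mean TV control × 100). Ki67 staining on formalin-fixed paraffin sections of tumours after the last treatment.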

Homo sapiens [16] = organism: Homo sapiens; assay: Cell cycle arrest in human MP4 cells assessed as decrease in cell levels at S phase at IC50 to IC80 after 48 to 72 hrs by propidium iodide staining-based flow cytometric method; format: functional; method in brief: as §1
WI-38 = assay: Growth inhibition of human WI38 cells after 72 hrs by MTS assay; format: cell-based; settings: WI-38, 72 h
Tubulin (Homo sapiens) [17] = target: T2, Tubulin (Homo sapiens); assay: Inhibition of tubulin polymerization in human STO cells at IC50 after 24 hrs by Western blot analysis relative to soluble fraction of tubulin; format: cell-based
Homo sapiens [18] = organism: Homo sapiens; assay: Cell cycle arrest in human MP4 cells assessed as accumulation at G2/M phase at IC50 to IC80 by propidium iodide staining-based flow cytometric method; format: functional; settings: TDE = time-dependent effect; method in brief: as §1
[19] = Toxicity in athymic nude mouse xenografted with human STO cells assessed as mortality at 5 mg/kg, ip administrated every 7 days for 4 weeks starting from day 10 post tumor implantation; format: organism-based; settings: in vivo; method in brief: as §3
[20] = Induction of apoptosis in human STO cells assessed as increase in caspase-3 catalytic activity by measuring DEVD-pNA hydrolysis at IC80 after 72 hrs by spectrofluorometric method relative to control; format: functional
Method in brief: (§6)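 STO and MP4 cells were exposed 72 h to drug or to 1% (v/v) DMSO control, then washed, pelleted and lysed. Total protein was mixed with DEVD-pNA for 1 h at 37 °C. Hydrolysis was read fluorometrically, ex 380/em 460 nm, as relative fluorescence units. Mean of three independent experiments.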

[21] = Induction of apoptosis in human MP4 cells assessed as increase in caspase-3 catalytic activity by measuring DEVD-pNA hydrolysis at IC80 after 72 hrs by spectrofluorometric method relative to control; format: functional; method in brief: as §6
[22] = Cell cycle arrest in human STO cells assessed as mitotic cells at IC50 after 72 hrs by MPM2 staining-based fluorescence microscopic analysis relative to control; format: functional
Homo sapiens [23] = assay: Antitumor activity against human STO cells xenografted in athymic nude mouse assessed as suppression of cell proliferation at 5 mg/kg, ip administrated every 7 days for 4 weeks starting from day 10 post tumor implantation measured post last dose by Ki67 immunohistochemical staining-based assay; format: functional, organism-based; method in brief: as §5
Homo sapiens [24] = organism: Homo sapiens; assay: Cell cycle arrest in human STO cells assessed as accumulation at G2/M phase at IC50 to IC80 by propidium iodide staining-based flow cytometric method; format: functional; settings: TDE = time-dependent effect; method in brief: as §1
Homo sapiens [25] = organism: Homo sapiens; assay: Cell cycle arrest in human STO cells assessed as accumulation at G2/M phase at IC50 after 48 to 72 hrs by propidium iodide staining-based flow cytometric method; format: functional; method in brief: as §1
Homo sapiens [26] = organism: Homo sapiens; assay: Cell cycle arrest in human MP4 cells assessed as accumulation at G2/M phase at IC50 after 48 to 72 hrs by propidium iodide staining-based flow cytometric method; format: functional; method in brief: as §1
Homo sapiens [27] = organism: Homo sapiens; assay: Cell cycle arrest in human STO cells assessed as decrease in cell levels at G1 phase at IC50 after 48 to 72 hrs by propidium iodide staining-based flow cytometric method; format: functional; method in brief: as §1
[28] = Cell cycle arrest in human MP8 cells assessed as mitotic cells at 18 nM after 72 hrs by MPM2 staining-based fluorescence microscopic analysis relative to control; format: functional
Homo sapiens [29] = organism: Homo sapiens; assay: Cell cycle arrest in human STO cells assessed as decrease in cell levels at S phase at IC50 after 48 to 72 hrs by propidium iodide staining-based flow cytometric method; format: functional; method in brief: as §1
Tubulin (Sus scrofa) [30] = target: T1, Tubulin (Sus scrofa); assay: Induction of GTP-induced porcine tubulin polymerization at 10 uM measured every minute up to 60 mins relative to control; format: protein assay; method in brief: as §4
Homo sapiens [31] = organism: Homo sapiens; assay: Cell cycle arrest in human MP4 cells assessed as decrease in cell levels at G1 phase at IC50 after 48 to 72 hrs by propidium iodide staining-based flow cytometric method; format: functional; method in brief: as §1
[32] = Cell cycle arrest in human STO cells assessed as mitotic cells at 1 nM after 72 hrs by MPM2 staining-based fluorescence microscopic analysis relative to control; format: functional
Homo sapiens [33] = organism: Homo sapiens; assay: Cell cycle arrest in human MP4 cells assessed as decrease in cell levels at S phase at IC50 after 48 to 72 hrs by propidium iodide staining-based flow cytometric method; format: functional; method in brief: as §1
Tubulin (Homo sapiens) [34] = target: T2, Tubulin (Homo sapiens); assay: Inhibition of tubulin polymerization in human MP4 cells at 10 nM after 24 hrs by Western blot analysis relative to soluble fraction of tubulin; format: cell-based
[35] = Cell cycle arrest in human MP8 cells assessed as mitotic cells at 13 nM after 72 hrs by MPM2 staining-based fluorescence microscopic analysis relative to control; format: functional
Tubulin (Homo sapiens) [36] = target: T2, Tubulin (Homo sapiens); assay: Inhibition of tubulin polymerization in human STO cells at 2 nM after 24 hrs by Western blot analysis relative to soluble fraction of tubulin; format: cell-based
[37] = Cell cycle arrest in human STO cells assessed as mitotic cells at 2 nM after 72 hrs by MPM2 staining-based fluorescence microscopic analysis relative to control; format: functional

T1 sequence (P02550 whole entry, looked up): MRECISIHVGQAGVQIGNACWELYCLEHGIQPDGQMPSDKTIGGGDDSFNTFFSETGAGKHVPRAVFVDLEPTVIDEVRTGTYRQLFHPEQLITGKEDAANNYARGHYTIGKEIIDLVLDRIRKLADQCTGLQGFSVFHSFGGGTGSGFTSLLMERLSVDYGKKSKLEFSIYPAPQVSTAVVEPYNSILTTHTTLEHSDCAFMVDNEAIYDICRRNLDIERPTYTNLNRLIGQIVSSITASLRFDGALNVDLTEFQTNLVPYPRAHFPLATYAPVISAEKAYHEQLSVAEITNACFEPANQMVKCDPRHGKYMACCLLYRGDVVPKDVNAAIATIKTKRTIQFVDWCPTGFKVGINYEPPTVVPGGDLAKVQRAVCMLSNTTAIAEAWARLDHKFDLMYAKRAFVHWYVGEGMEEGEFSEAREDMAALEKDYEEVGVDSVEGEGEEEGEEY
T1 sequence (P02554 whole entry, looked up): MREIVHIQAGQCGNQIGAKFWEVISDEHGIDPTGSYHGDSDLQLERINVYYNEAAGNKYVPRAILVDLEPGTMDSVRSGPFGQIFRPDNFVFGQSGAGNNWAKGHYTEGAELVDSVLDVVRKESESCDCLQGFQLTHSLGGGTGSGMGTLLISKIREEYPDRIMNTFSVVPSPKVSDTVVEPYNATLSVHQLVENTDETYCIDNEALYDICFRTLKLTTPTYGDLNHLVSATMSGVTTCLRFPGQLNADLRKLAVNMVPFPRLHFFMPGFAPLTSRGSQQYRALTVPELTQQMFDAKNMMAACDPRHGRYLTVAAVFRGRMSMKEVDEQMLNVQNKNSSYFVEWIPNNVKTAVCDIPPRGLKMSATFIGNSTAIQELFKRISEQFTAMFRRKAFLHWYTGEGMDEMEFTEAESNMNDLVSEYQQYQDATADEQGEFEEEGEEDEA

With COc1ccc(Cn2cc3c(c2-c2cc(OC)c(OC)c(OC)c2)CCc2cnoc2-3)cc1[N+](=O)[O-] the “growth inhibition (GI)” value [1] was “Active”.

With COc1ccc(Cn2cc3c(c2-c2ccc(O)cc2)CCc2cnoc2-3)cc1 the “growth inhibition (GI)” value [1] was “Active”.

In the case of COc1ccc(Cn2cc3c(c2-c2ccccc2)CCc2cnoc2-3)cc1N, the “growth inhibition (GI)” value [1] is reported as “Active”.

For COc1ccc(Cn2cc3c(c2-c2ccc(OC)cc2)CCc2cnoc2-3)cc1, the “growth inhibition (GI)” value [1] was “Active”.

With COc1ccc(Cn2cc3c(c2-c2cc(OC)c(OC)c(OC)c2)CCc2cnoc2-3)cc1N the “growth inhibition (GI)” value [1] was “Active”, the Activity (Homo sapiens [2]) was “Active” and the IC50 [3] was 160 nM. For the same molecule, the IC50 [4] was 70 nM, the Activity [5] was 30 - 50% and the IC50 [6] was 130 nM. The Activity (Homo sapiens [7]) was “Active”, the Activity [8] was “Non-Toxic” and the Activity (Homo sapiens [9]) was “Active”. The Activity [10] was “Non-Toxic”, the inhibition (Tubulin (Sus scrofa) [11]) was “Active” and the Activity (Homo sapiens [12]) was “Tde”. The Activity (Homo sapiens [13]) was “Tde”, the inhibition (Tubulin (Homo sapiens) [14]) was “Active” and the inhibition in vivo at 5 mg/kg [15] was 59%. For the same molecule, the Activity (Homo sapiens [16]) was “Active”, the IC50 (WI-38) was > 100000 nM and the inhibition (Tubulin (Homo sapiens) [17]) was “Active”. For the same molecule, the Activity (Homo sapiens [18]) was “Tde”, the Activity [19] was “Non-Toxic” and the “fold change (FC)” value [20] was 38.5. The “fold change (FC)” value [21] was 35, the Activity [22] was 30 - 50% and the Activity (Homo sapiens [23]) was “Active”. For the same molecule, the Activity (Homo sapiens [24]) was “Tde”.

With CC(=O)O[C@H]1C(=O)[C@@]2(C)[C@H]([C@H](OC(=O)c3ccccc3)[C@]3(O)C[C@H](OC(=O)[C@H](O)[C@@H](NC(=O)c4ccccc4)c4ccccc4)C(C)=C1C3(C)C)[C@]1(OC(C)=O)CO[C@@H]1C[C@@H]2O [PACLITAXEL] the Activity (Homo sapiens [25]) was “Active”, the Activity (Homo sapiens [26]) was “Active” and the Activity (Homo sapiens [27]) was “Active”. For the same molecule, the Activity [28] was 30 - 50%, the Activity (Homo sapiens [29]) was “Active” and the Activity (Tubulin (Sus scrofa) [30]) was “Active”. For the same molecule, the Activity (Homo sapiens [31]) was “Active”, the Activity [32] was 30 - 50% and the Activity (Homo sapiens [33]) was “Active”.

In the case of COc1ccc(Cn2cc3c(c2-c2cc(OC)c(OC)c(OC)c2)CCc2cnoc2-3)cc1, the “growth inhibition (GI)” value [1] is reported as “Active”.

With COc1ccc(Cn2cc3c(c2-c2ccccc2)CCc2cnoc2-3)cc1 the “growth inhibition (GI)” value [1] was “Active”.

For CCC1=C[C@@H]2CN(C1)Cc1c([nH]c3ccccc13)[C@@](C(=O)OC)(c1cc3c(cc1OC)N(C)[C@H]1[C@@](O)(C(=O)OC)[C@H](OC(C)=O)[C@]4(CC)C=CCN5CC[C@]31[C@@H]54)C2 [VINORELBINE], the inhibition (Tubulin (Homo sapiens) [34]) was “Active”, the Activity (Homo sapiens [25]) was “Active” and the Activity (Homo sapiens [26]) was “Active”. For the same molecule, the Activity (Homo sapiens [27]) was “Active”, the Activity [35] was 30 - 50% and the Activity (Homo sapiens [29]) was “Active”. The inhibition (Tubulin (Sus scrofa) [11]) was “Active”, the Activity (Homo sapiens [31]) was “Active” and the inhibition (Tubulin (Homo sapiens) [36]) was “Active”. For the same molecule, the Activity [37] was 30 - 50% and the Activity (Homo sapiens [33]) was “Active”.
